Counter-ions that a name gives are not always drawn.
What was measured:
MPG [1] = molecular target: T1, MPG (Homo sapiens, UniProt P29372); test: Gel-based MPG activity assay in whole cell extracts; type: biochemical; conditions: 0–300 µM compound
[2] = tested on: undamaged (control) oligonucleotide; test: SPR binding of compounds to immobilized undamaged; conditions: 15 µM compound
Summary of the method: (§1)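 Biacore T100 SPR. Biotinylated 50-mer oligonucleotide, undamaged or εA-containing, immobilised on a streptavidin-coated C1 chip. Test compound injected at 15 µM in 10 mM HEPES-KOH pH 7.6, 90 mM KCl, 0.05% surfactant P20, at 7°C. Binding read as background-subtracted RU over 60 s injections.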

[3] = tested on: εA-containing oligonucleotide; test: SPR binding of compounds to immobilized εA-containing oligonucleotide; conditions: 15 µM compound
Summary of the method: as §1

MPG [4] = molecular target: T1, MPG; test: SPR inhibition of hMPG binding to εA-containing substrate DNA; conditions: 40 µM morin hydrate
Summary of the method: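 SPR with biotinylated εA-containing 50-mer oligonucleotide immobilised on a streptavidin C1 chip. Injections of 30 nM purified human MPG pre-mixed with test compound (0, 5, 10, 20, 40 µM), 60 s each. Binding taken as background-subtracted RU. Percent inhibition calculated as the decrease in RU versus DMSO.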

[5] = tested on: 8-oxoguanine DNA glycosylase (OGG1); test: Gel-based OGG1 activity assay; type: biochemical; conditions: 0, 20 and 40 µM; not dose-dependent
Summary of the method: (§2)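 Purified recombinant OGG1 pre-incubated with test compound for 10 min at room temperature. Then reacted with a ³²P-labelled 8-oxo-dG-containing duplex oligonucleotide for 10 min at 37°C. Products resolved on denaturing 20% polyacrylamide/7 M urea gels at 60°C; band intensities quantified from X-ray film.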

[6] = tested on: apurinic/apyrimidinic endonuclease 1 (APE1); test: Gel-based APE1 activity assay; type: biochemical; conditions: 0, 20 and 40 µM
Summary of the method: as §2, with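 “APE1” for “OGG1”, “³²P-labelled” for “³²P-labelled 8-oxo-dG-containing”, “oligonucleotide carrying a THF abasic-site analogue” for “oligonucleotide”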

A549 cells = test: MTT assay; type: cell-based, human; conditions: A549, concentrations used in the repair assay, 72 h
DNA polymerase β = conditions: high throughput screening; ref Pubchem Bioassay AID 485314 and 2517; cited from earlier work
repair of 8-oxo-dG = test: Plasmid-based in-cell repair assay, 8-oxo-dG-containing M13mp18 plasmid; set-up: species or system human
Summary of the method: (§3)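 Lesion (εA or 8-oxo-dG) was placed at the EcoRI site of M13mp18. A phosphorylated lesion primer was annealed to ssDNA, extended with T7 polymerase, ligated with T4 ligase, supercoiled and purified. A549 and HeLa cells (DMEM, 10% FBS, 1% antibiotic) were transfected with 0, 200 or 300 µM test compound. Recovered plasmids were cut with EcoRI (lesion site) and SacI (internal control), and repair was scored by plaque formation.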

repair of εA = test: Plasmid-based in-cell repair assay, εA-containing M13mp18 plasmid; set-up: species or system human
Summary of the method: as §3

APE1 = conditions: high throughput screening; ref Pubchem Bioassay AID 485314 and 2517; cited from earlier work
HeLa cells = test: MTT assay; type: cell-based, human; conditions: concentrations used in the repair assay, 72 h

T1 sequence (P29372 18-298): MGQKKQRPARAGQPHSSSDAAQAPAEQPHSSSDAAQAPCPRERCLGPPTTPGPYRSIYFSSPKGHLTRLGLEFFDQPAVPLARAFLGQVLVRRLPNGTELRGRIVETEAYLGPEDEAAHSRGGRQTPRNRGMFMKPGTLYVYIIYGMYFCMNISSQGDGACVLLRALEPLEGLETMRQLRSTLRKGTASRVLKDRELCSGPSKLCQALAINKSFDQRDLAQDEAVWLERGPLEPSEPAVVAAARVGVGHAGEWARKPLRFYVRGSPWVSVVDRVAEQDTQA

Q: For O=c1c(O)c(-c2ccc(O)c(O)c2)oc2cc(O)cc(O)c12 [Quercetin], which “MPG activity in whole cell extract” value (MPG [1]; HeLa extract) is on record?
A: Its value is “did not have an effect”.

Q: What does the source list for Cc1cc2c(C(C)C)c(O)c(O)c(C=O)c2c(O)c1-c1c(C)cc2c(C(C)C)c(O)c(O)c(C=O)c2c1O [gossypol]?
A: affinity for unmodified (control) DNA [2]: demonstrated affinity for DNA; affinity for εA-containing DNA [3]: demonstrated affinity for DNA

Q: Which “affinity for unmodified (control) DNA” value [2] does the source give for O=C1c2c(O)ccc(O)c2C(=O)c2c(NCCNCCO)ccc(NCCNCCO)c21 [mitoxantrone dihydrochloride] here?
A: The value was “demonstrated affinity for DNA”.

Q: And the “affinity for εA-containing DNA” value [3]?
A: Its value is “demonstrated affinity for DNA”.

Q: For O.O=c1c(O)c(-c2ccc(O)cc2O)oc2cc(O)cc(O)c12 [morin hydrate], which “affinity for unmodified (control) DNA” value [2] is on record?
A: Its value is “no detectable affinity”.

Q: And the “inhibition of MPG DNA binding” value (MPG [4])?
A: Its value is “Complete inhibition”.

Q: And the “effect on OGG1 activity” value [5]?
A: Its value is “some promiscuous inhibition”.

Q: And the “effect on the activity of APE1” value [6]?
A: Its value is “no effect”.

Q: What about the “toxicity (cell survival)” value (A549 cells) of the same compound?
A: Its value is “not toxic”.

Q: And the “inhibition of DNA polymerase β” value (DNA polymerase β)?
A: The value was “inhibit”.

Q: What about the “repair of 8-oxo-dG in live cells” value (repair of 8-oxo-dG; A549 cells, 0, 200, 300 µM) of the same compound?
A: The value was “unaffected”.

Q: What about the “repair of 8-oxo-dG in live cells” value (repair of 8-oxo-dG; HeLa cells, 0, 200, 300 µM) of the same compound?
A: Its value is “unaffected”.

Q: And the “MPG activity in whole cell extract” value (MPG [1]; A549 extract)?
A: The value was “inhibited”.

Q: And the “MPG activity in whole cell extract” value (MPG [1]; HeLa extract)?
A: Its value is “inhibited”.

Q: And the “affinity for εA-containing DNA” value [3]?
A: The value was “no detectable affinity”.

Q: And the reduction in repair (repair of εA; 300 µM morin hydrate, A549 and HeLa cells)?
A: The reduction in repair was 50–60%.

Q: What about the “repair of εA in live cells” value (repair of εA; A549 cells, 0, 200, 300 µM) of the same compound?
A: The value was “inhibited”.

Q: And the “repair of εA in live cells” value (repair of εA; HeLa cells, 0, 200, 300 µM)?
A: Its value is “inhibited”.

Q: And the IC50 (repair of εA; Homo sapiens, read-out: IC50 of MPG inhibition in live cells and in extracts)?
A: Its IC50 is 100 to 300 µM.

Q: What about the “inhibition of APE1” value (APE1) of the same compound?
A: The value was “inhibit”.

Q: And the “toxicity (cell survival)” value (HeLa cells)?
A: Its value is “not toxic”.

Reference: PMC4339462 (Bioorganic & medicinal chemistry, 2015)
